Screening data deposited in PubChem BioAssay by several laboratories.
Beta apoptosis – blocks beta cell apoptosis. INS-1E cytokine-induced death, ATP luminescence, 48 h; percent of positive-control rescue, neutral wells zero. protection from apoptosis, % (concentration not given with the values). actives 0.8% (n = 300,000);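 active = Every replicate reaches about 75%, or at least half do and their mean reaches it too, limit read from the data; inconclusive = At least half of replicates reach the limit but their mean does not; inactive = Under half of replicates reach the limit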;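 note: 0% = cytokine-treated negative control wells and 100% = positive control rescue; higher means more ATP so stronger rescue from cytokine killing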
SKKanGAS inh – SKKanGAS growth inhibition; S. pyogenes SKKanGAS, kanamycin growth, BacTiter-Glo, 6 h; inhibition, % at 7.5 µM; actives 1.3% (n = 300,000);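 active = mean replicate score, as percent of positive control median, at least 50; inconclusive = mean below 50 but one replicate at or above 50; inactive = mean and every replicate below 50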;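 note: strain carries kanamycin resistance gene driven by streptokinase promoter and grows in 40 µg/ml kanamycin; loss of luminescence reflects streptokinase promoter inhibition or plain growth inhibition; 0% = median of DMSO wells and 100% = positive control at its reference dose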
T cruzi inh – T. cruzi replication inhibition | T. cruzi beta-gal in NIH3T3, luminescence, 90 h | inhibition, % (no concentration beside the values) | actives 1.4% (n = 300,000);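 active = mean inhibition across valid replicates above about 55%, limit read from the data; inconclusive = mean below that limit but half or more replicates reach it; inactive = mean below it, under half of replicates reach it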;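 note: signal also drops with host cell toxicity which is not excluded here; 0% = plate median of DMSO wells and 100% = zero luminescence signal; higher percent means less beta-gal luminescence so fewer parasites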
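Read-out: Parasite load inhibition, % | Test system: Mouse NIH/3T3 fibroblasts infected with β-gal-expressing T. cruzi Tulahuen C4 | Amount: 5,000 cells/well | Medium: DMEM, 2% fetal bovine serum | Signal: GalScreen β-gal luminescence, detergent lysis, 60 min | Timing: 3 h attach, ≥90 h co-culture | Also added: Tulahuen C4 trypomastigotes, 5000/well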
L major viab – reduces viability of Leishmania major promastigotes; resazurin fluorescence viability; AID 1063; inhibition, % at 10 µM; actives 9% (n = 200,000); in the data active = inhibition above about 50%;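 note: promastigotes grown with compound for 44 hours at 28 °C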
Mdm2 MdmX PPI – human Mdm2/MdmX binding inhibition. O15151+Q00987. SaOS-2 split-luciferase Mdm2/MdmX complementation, luminescence. inhibition, % at 8 µM. actives 3% (n = 330,000);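 active = inhibition of at least 50% at 8 µM in the primary screen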
Target sequence (O15151 whole entry, looked up): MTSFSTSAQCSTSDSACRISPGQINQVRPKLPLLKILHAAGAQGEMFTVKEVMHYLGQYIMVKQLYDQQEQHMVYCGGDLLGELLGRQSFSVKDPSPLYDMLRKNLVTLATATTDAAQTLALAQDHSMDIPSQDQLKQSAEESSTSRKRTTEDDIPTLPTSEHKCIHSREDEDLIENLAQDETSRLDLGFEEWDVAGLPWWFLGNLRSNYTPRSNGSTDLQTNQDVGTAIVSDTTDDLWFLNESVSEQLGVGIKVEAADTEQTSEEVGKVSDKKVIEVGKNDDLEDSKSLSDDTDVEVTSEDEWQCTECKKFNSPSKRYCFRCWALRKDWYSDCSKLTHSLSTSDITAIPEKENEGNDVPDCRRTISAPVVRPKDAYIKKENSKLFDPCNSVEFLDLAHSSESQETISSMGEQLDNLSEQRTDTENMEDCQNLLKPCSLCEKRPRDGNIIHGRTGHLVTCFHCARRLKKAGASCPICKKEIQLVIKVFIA
Target sequence (Q00987 whole entry, looked up): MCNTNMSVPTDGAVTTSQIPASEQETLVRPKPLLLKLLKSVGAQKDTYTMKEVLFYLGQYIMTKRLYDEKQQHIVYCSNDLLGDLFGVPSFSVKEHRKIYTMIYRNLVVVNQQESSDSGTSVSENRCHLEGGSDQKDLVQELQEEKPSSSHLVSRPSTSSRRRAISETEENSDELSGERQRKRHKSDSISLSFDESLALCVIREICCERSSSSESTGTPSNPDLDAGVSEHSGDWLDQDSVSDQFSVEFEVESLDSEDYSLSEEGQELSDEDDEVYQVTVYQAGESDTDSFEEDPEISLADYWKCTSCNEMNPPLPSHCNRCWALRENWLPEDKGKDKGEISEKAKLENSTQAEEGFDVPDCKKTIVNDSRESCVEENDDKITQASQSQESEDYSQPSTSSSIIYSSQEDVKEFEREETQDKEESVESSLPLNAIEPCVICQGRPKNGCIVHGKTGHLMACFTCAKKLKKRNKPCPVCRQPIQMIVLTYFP
CSC inhib – blocks cancer stem cells; cancer stem cell-like cells viability, luminescence; inhibition, % at 7.5 µM; actives 1.1% (n = 300,000); AID 2717; in the data active = inhibition above about 75%; inconclusive = no clear call, values can overlap the other calls; tested in HMLE shEcad cells
Mdm2-MdmX conf – human Mdm2/MdmX binding inhibition, confirmed. shares compounds with Mdm2 MdmX PPI. luminescent assay. inhibition, % at 8 µM. actives 55% (n = 10,000). AID 489028; in the data active = inhibition above about 40%
FLuc counter – counter-screen for Mdm2/MdmX inhibitors: full-length luciferase | shares compounds with Mdm2 MdmX PPI | SaOS-2 full-length luciferase counterscreen, luminescence | inhibition, % at 8 µM | actives 77% (n = 6,200) | AID 504607;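 active = mean inhibition at 8 µM reaching about 37%, which flags the compound as non-specific, limit read from the data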;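 note: p53-null SaOS-2 cells with luciferase driven by a doxycycline-inducible promoter; compound on cells about two nights before reading with doxycycline added after day one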
Active calls of the source: *. This is a sample that favours compounds with a hit; in the whole collection about 9.4% have one here.

What do the screens show for `COCCn1c(N)c(N(Cc2ccccc2)C(=O)C2=COCCO2)c(=O)[nH]c1=O`?
Beta apoptosis: -2; SKKanGAS inh: -13; T cruzi inh: -17; Mdm2 MdmX PPI: -13; CSC inhib: 17

What do the screens show for `O=C(CN1C(=O)NC2(CCCC2)C1=O)N1CCN(S(=O)(=O)c2ccc(Cl)c(C(F)(F)F)c2)CC1`?
Beta apoptosis: 1; SKKanGAS inh: -1; T cruzi inh: -3; Mdm2 MdmX PPI: 22; CSC inhib: -12

What do the screens show for `CCOC(=O)c1c(NC(=O)Cn2nc([N+](=O)[O-])c(Br)c2C)sc2c1CCC(C)C2` (stereo not given)?
Beta apoptosis: 7; SKKanGAS inh: -6; T cruzi inh: -19; L major viab: 0; Mdm2 MdmX PPI: 58*; CSC inhib: 18; Mdm2-MdmX conf: 9

How did CCOC(=O)c1c(NC(=O)C2C3C=CC(C3)C2C(=O)O)sc2c1CCC(C)C2 (stereo not given) do in these assays?
Beta apoptosis: -5; SKKanGAS inh: -3; T cruzi inh: -15; L major viab: -4; Mdm2 MdmX PPI: 7; CSC inhib: -7

How did CN(C)S(=O)(=O)c1cc(NC(=O)c2cc(=O)c3ccccc3o2)ccc1Cl do in these assays?
Beta apoptosis: 3; SKKanGAS inh: 12; T cruzi inh: 2; Mdm2 MdmX PPI: -6; CSC inhib: 6

What do the screens show for `COC(=O)C1=C(C)N(Cc2ccccc2)C(=NCc2ccccc2)N[C@H]1c1cccc(F)c1`?
Beta apoptosis: 26; SKKanGAS inh: 8; T cruzi inh: 18; Mdm2 MdmX PPI: 74*; CSC inhib: 28; Mdm2-MdmX conf: 38; FLuc counter: 47*

Results for Cc1nc([N+](=O)[O-])c(Br)n1CC(=O)c1ccc(Br)cc1 ?
Beta apoptosis: -10; SKKanGAS inh: -10; T cruzi inh: 36; L major viab: 98*; Mdm2 MdmX PPI: 63*; CSC inhib: 34; Mdm2-MdmX conf: 10

Results for O=C(Nc1ccccc1N1CCOCC1)c1cccnc1Cl ?
Beta apoptosis: -7; SKKanGAS inh: -1; T cruzi inh: 2; L major viab: 5; Mdm2 MdmX PPI: 7; CSC inhib: -12

What do the screens show for `Cc1cc(NC(=O)c2cncc(Br)c2)ccc1NC(=O)c1cc2ccccc2o1`?
Beta apoptosis: 60; SKKanGAS inh: 3; T cruzi inh: -3; Mdm2 MdmX PPI: 74*; CSC inhib: -9; Mdm2-MdmX conf: 51*; FLuc counter: 29

What do the screens show for `Cc1c(N=C2N=C(NC(=O)Nc3ccc(Cl)cc3)c3ccccc32)c(=O)n(-c2ccccc2)n1C`?
Beta apoptosis: 7; SKKanGAS inh: 40; T cruzi inh: 0; L major viab: -4; Mdm2 MdmX PPI: 58*; Mdm2-MdmX conf: 25

Results for CCCn1cnc2c(=S)nc(N)[nH]c21 ?
Beta apoptosis: -4; SKKanGAS inh: -6; T cruzi inh: -12; Mdm2 MdmX PPI: 3; CSC inhib: -1

What do the screens show for `CC(=O)CSc1nc(N)c(C#N)c(-c2cccs2)c1C#N`?
Beta apoptosis: 8; SKKanGAS inh: -7; T cruzi inh: 5; L major viab: 7; Mdm2 MdmX PPI: 52*; CSC inhib: -2; Mdm2-MdmX conf: 37; FLuc counter: 41*

Results for COc1cc(NC(=O)c2ccccn2)cc(OC)c1OC ?
Beta apoptosis: -7; SKKanGAS inh: -5; T cruzi inh: -4; L major viab: 1; Mdm2 MdmX PPI: 14; CSC inhib: -17

Results for CN1C2Cc3c(n(C)c4ccccc34)C1CC=C2CO (stereo not given) ?
Beta apoptosis: -1; Mdm2 MdmX PPI: 10; CSC inhib: 41

How did Cc1ccc(NC(NC(=O)c2cccs2)C(Cl)(Cl)Cl)cc1C (stereo not given) do in these assays?
SKKanGAS inh: 11; T cruzi inh: -8; L major viab: 25; Mdm2 MdmX PPI: 31; CSC inhib: 10

Results for CCc1cccc(NC(=O)Cn2c(-c3ccccc3)cc(C(C)=O)c2C)c1 ?
Beta apoptosis: 1; SKKanGAS inh: -2; T cruzi inh: 22; L major viab: -1; Mdm2 MdmX PPI: 28; CSC inhib: 1

What do the screens show for `CC(C)c1ccc(/C=C2\SC(=S)N(CCC(=O)N3CCCCC3CCO)C2=O)cc1` (stereo not given)?
Beta apoptosis: -29; SKKanGAS inh: -3; T cruzi inh: -10; Mdm2 MdmX PPI: 62*; CSC inhib: 29; Mdm2-MdmX conf: 50*; FLuc counter: 30

Results for Fc1ccccc1/C=C/c1ccc2ccccc2n1 ?
Beta apoptosis: 8; SKKanGAS inh: -14; T cruzi inh: 1; L major viab: 0; Mdm2 MdmX PPI: -102; CSC inhib: 10

Results for O=C1/C(=C/c2ccc(O)c([N+](=O)[O-])c2)SC(=S)N1Cc1ccccc1 ?
Beta apoptosis: 23; SKKanGAS inh: 30; T cruzi inh: -15; L major viab: 16; Mdm2 MdmX PPI: 62*; Mdm2-MdmX conf: 45*; FLuc counter: 71*

Results for O=C(Nc1nc(-c2ccccc2)cs1)c1ccc2c(c1)S(=O)(=O)c1ccccc1C2=O ?
Beta apoptosis: 4; SKKanGAS inh: 13; T cruzi inh: -11; L major viab: -4; Mdm2 MdmX PPI: 74*; CSC inhib: 34; Mdm2-MdmX conf: 4

Results for CCc1cc2cccc(C)c2nc1SCC(=O)N1CCN(C(=O)c2ccco2)CC1 ?
Beta apoptosis: 1; SKKanGAS inh: 16; T cruzi inh: 11; L major viab: 4; Mdm2 MdmX PPI: 41; CSC inhib: -12

What do the screens show for `CCn1cc(S(=O)(=O)Nc2ncccn2)cn1`?
Beta apoptosis: -4; SKKanGAS inh: -1; T cruzi inh: -8; Mdm2 MdmX PPI: 14; CSC inhib: 2

What do the screens show for `Cc1cc(N/N=C/c2cccc(Cl)c2)nc(-n2nc(C)cc2C)n1`?
Beta apoptosis: 103*; SKKanGAS inh: 104*; T cruzi inh: 33; Mdm2 MdmX PPI: 64*; CSC inhib: 20; Mdm2-MdmX conf: 31

How did O=C(Nc1ccc(Cl)cc1Cl)NC1CCN(S(=O)(=O)c2ccc(F)cc2)CC1 do in these assays?
Beta apoptosis: 7; SKKanGAS inh: 47; T cruzi inh: 9; Mdm2 MdmX PPI: 51*; CSC inhib: 60; Mdm2-MdmX conf: 42*; FLuc counter: 59*

What do the screens show for `COCCCNC(=O)C1CCCN(S(=O)(=O)c2ccc(C)cc2)C1` (stereo not given)?
Beta apoptosis: -7; SKKanGAS inh: 1; T cruzi inh: 7; L major viab: -5; Mdm2 MdmX PPI: -20; CSC inhib: -15

How did Cn1c(=O)cc(OCCCC(=O)NC2CCCC2)c2ccccc21 do in these assays?
Beta apoptosis: -29; SKKanGAS inh: 3; T cruzi inh: 5; L major viab: -2; Mdm2 MdmX PPI: 67*; CSC inhib: 6; Mdm2-MdmX conf: 48*; FLuc counter: 86*
